According to ChEMBL document CHEMBL1150609, “New furanoid diterpenes from Caesalpinia pulcherrima” (2002):

How the values were obtained:
Format in all cases: functional
[1] = tested on: Pseudomonas aeruginosa; test: Antimicrobial activity against Pseudomonas aeruginosa UPCC 1244 assessed as antimicrobial index at 30 ug after 24 hrs
[2] = tested on: Trichophyton mentagrophytes; test: Antimicrobial activity against Trichophyton mentagrophytes UPCC 4193 assessed as clearing zone at 30 ug after 72 hrs; conditions: read-out: IZ
Outline: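 T. mentagrophytes was grown as a 5-day culture and suspended in 0.1% peptone water at about 6 × 10^8 cells/mL. A 0.1 mL aliquot was seeded into a potato dextrose agar overlay with three 10 mm wells, each dosed in 95% EtOH (70 µg test sample; 30 µg standard). Plates were incubated at 30 ± 1 °C for 72 h, and the clear inhibition zone was read in mm.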

[3] = tested on: Trichophyton mentagrophytes; test: Antimicrobial activity against Trichophyton mentagrophytes UPCC 4193 assessed as antimicrobial index at 30 ug after 72 hrs
[4] = tested on: Staphylococcus aureus; test: Antimicrobial activity against Staphylococcus aureus UPCC 1143 assessed as antimicrobial index at 30 ug after 24 hrs
[5] = tested on: Staphylococcus aureus; test: Antimicrobial activity against Staphylococcus aureus UPCC 1143 assessed as clearing zone at 30 ug after 24 hrs; conditions: read-out: IZ
Outline: (§1)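 Agar-well diffusion. 24 h cultures were suspended in 0.1% peptone water at about 6 × 10^8 cells/mL, and 0.1 mL was seeded into a nutrient agar overlay. Three 10 mm wells were cut per plate, each loaded with sample in 95% EtOH (70 µg test sample; 30 µg standard). Plates were incubated at 30 ± 1 °C for 24 h, and the clear inhibition zone was measured in mm.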

[6] = tested on: Escherichia coli; test: Antimicrobial activity against Escherichia coli UPCC 1195 assessed as antimicrobial index at 30 ug after 24 hrs
[7] = tested on: Aspergillus niger; test: Antimicrobial activity against Aspergillus niger UPCC 3701 assessed as antimicrobial index at 30 ug after 48 hrs
[8] = tested on: Escherichia coli; test: Antimicrobial activity against Escherichia coli UPCC 1195 assessed as clearing zone at 30 ug after 24 hrs; conditions: read-out: IZ; outline: as §1
[9] = tested on: Candida albicans; test: Antimicrobial activity against Candida albicans UPCC 2168 assessed as antimicrobial index at 30 ug after 48 hrs
[10] = tested on: Candida albicans; test: Antimicrobial activity against Candida albicans UPCC 2168 assessed as clearing zone at 30 ug after 48 hrs; conditions: read-out: IZ
Outline: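 C. albicans was grown as a 24 h culture, suspended at about 6 × 10^8 cells/mL in 0.1% peptone water, and 0.1 mL was seeded into a glucose yeast peptone agar overlay. Three 10 mm wells per plate received sample in 95% EtOH (70 µg test sample; 30 µg standard). Plates were incubated at 30 ± 1 °C for 48 h, and the clear growth-inhibition zone was measured in mm.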

[11] = tested on: Bacillus subtilis; test: Antimicrobial activity against Bacillus subtilis UPCC 1149 assessed as clearing zone at 30 ug after 24 hrs; conditions: read-out: IZ; outline: as §1
[12] = tested on: Pseudomonas aeruginosa; test: Antimicrobial activity against Pseudomonas aeruginosa UPCC 1244 assessed as clearing zone at 30 ug after 24 hrs; conditions: read-out: IZ; outline: as §1
[13] = tested on: Bacillus subtilis; test: Antimicrobial activity against Bacillus subtilis UPCC 1149 assessed as antimicrobial index at 30 ug after 24 hrs
[14] = tested on: Aspergillus niger; test: Antimicrobial activity against Aspergillus niger UPCC 3701 assessed as clearing zone at 30 ug after 48 hrs; conditions: read-out: IZ

| Compound | Activity [1] | zone of inhibition at 30 µg/disc [2] [mm] | Activity [3] | Activity [4] | zone of inhibition at 30 µg/disc [5] [mm] | Activity [6] | Activity [7] | zone of inhibition at 30 µg/disc [8] [mm] | Activity [9] | zone of inhibition at 30 µg/disc [10] [mm] | zone of inhibition at 30 µg/disc [11] [mm] | zone of inhibition at 30 µg/disc [12] [mm] | Activity [13] | zone of inhibition at 30 µg/disc [14] [mm] |
| --- | --- | --- | --- | --- | --- | --- | --- | --- | --- | --- | --- | --- | --- | --- |
| COc1cccc(OC)c1C(=O)OCc1ccccc1 | 0.3 | 14 | 0.4 | 0.2 | 12 | 0.2 | 0 | 12 | 0.4 | 14 | 13 | 13 | 0.3 |  |
| O=C(N[C@H](CO)[C@H](O)c1ccc([N+](=O)[O-])cc1)C(Cl)Cl [CHLORAMPHENICOL] | 0.2 |  |  | 1.8 | 28 | 1.4 |  | 24 |  |  | 35 | 12 | 2.5 |  |
| Clc1ccccc1C(c1ccccc1)(c1ccccc1)n1ccnc1 [CLOTRIMAZOLE] |  | 21 | 1.1 |  |  |  |  |  | 1 | 20 |  |  |  |  |
| C[C@@H]1C[C@@H]([C@H](O)CC2CC(=O)NC(=O)C2)C(=O)[C@@H](C)C1 [CYCLOHEXIMIDE] |  |  |  |  |  |  | 0.3 |  |  |  |  |  |  | 13 |
| C=C1c2ccoc2C[C@H]2[C@H]1C[C@@H](OC(=O)c1ccccc1)[C@@]1(O)C(C)(C)CCC[C@]21C [ISOVOUACAPENOL A] | 0.2 | 12 | 0.2 | 0.6 | 16 | 0.2 | 0 | 12 | 0.4 | 14 | 15 | 12 | 0.5 |  |
| CC1(C)CCC[C@]2(C)[C@H]3Cc4occc4[C@@](C)(O)[C@@H]3C[C@@H](OC(=O)c3ccccc3)[C@@]12O [ISOVOUACAPENOL B] | 0.4 | 13 | 0.3 | 0.4 | 14 | 0.2 | 0.2 | 12 | 0.4 | 14 | 14 | 14 | 0.4 | 12 |
| C[C@H]1c2ccoc2C[C@H]2[C@H]1[C@@H](O)[C@@H](OC(=O)c1ccccc1)[C@@]1(O)C(C)(C)CCC[C@]21C [ISOVOUACAPENOL C] | 0.2 | 13 | 0.3 | 0.6 | 16 | 0.2 | 0 | 12 | 0.3 | 13 | 15 | 12 | 0.5 |  |
| Cc1c2c(cc3occc13)[C@@]1(C)CCCC(C)(C)[C@]1(O)[C@H](OC(=O)c1ccccc1)C2 [ISOVOUACAPENOL D] | 0.2 | 12 | 0.2 | 0.2 | 12 | 0.2 | 0 | 12 | 0.2 | 12 | 12 | 12 | 0.2 |  |
